Tests used:
[1] = Drug uptake in cytoplasm of human PC3 cells at 10 uM measured immediately by confocal fluorescence microscopic method; type: ADME
[2] = Drug uptake in endoplasmic reticulum of human PC3 cells co-expressing RFP at 10 uM by confocal microscopic analysis; type: ADME
Outline: (§1)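 Cells were transduced with BacMam baculovirus (50 particles/cell) for 16–24 h to express organelle-targeted RFP (Golgi, lysosomes, early/late endosomes, mitochondria, ER). After two phenol red-free DMEM rinses, 10 μM NBD-labelled compound was added, and red and green signals were imaged immediately by confocal microscopy.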

[3] = Drug uptake in lysosomes of human PC3 cells co-expressing RFP at 10 uM by confocal microscopic analysis; type: ADME, Lysosome; outline: as §1
[4] = Drug uptake in nuclear membrane of human PC3/TJ191 cells co-expressing RFP at 10 uM by confocal microscopic analysis; type: ADME, cell membranes
[5] = Drug uptake in endoplasmic reticulum of human PC3/TJ191 cells co-expressing RFP at 10 uM by confocal microscopic analysis; type: ADME
[6] = Drug uptake in mitochondria of human PC3 cells co-expressing RFP at 10 uM by confocal microscopic analysis; type: ADME; outline: as §1
[7] = Drug uptake in nuclear membrane of human PC3 cells co-expressing RFP at 10 uM by confocal microscopic analysis; type: ADME, cell membranes; outline: as §1
[8] = Drug uptake in lysosomes of human PC3/TJ191 cells co-expressing RFP at 10 uM by confocal microscopic analysis; type: ADME, Lysosome
[9] = (§2) Drug uptake in nucleus of human PC3/TJ191 cells co-expressing RFP at 10 uM by confocal microscopic analysis; type: ADME
[10] = Drug uptake in early endosome of human PC3 cells co-expressing RFP at 10 uM by confocal microscopic analysis; type: ADME; outline: as §1
[11] = as §2; type: ADME; remark: listed apart in the source
[12] = Drug uptake in late endosome of human PC3 cells co-expressing RFP at 10 uM by confocal microscopic analysis; type: ADME; outline: as §1
[13] = Drug uptake in nucleus of human PC3 cells co-expressing RFP at 10 uM by confocal microscopic analysis; type: ADME, cell-based; outline: as §1
[14] = Drug uptake in nucleus of human PC3 cells at 10 uM measured immediately by confocal fluorescence microscopic method; type: ADME, cell-based
[15] = Drug uptake in golgi apparatus of human PC3 cells co-expressing RFP at 10 uM by confocal microscopic analysis; type: ADME; outline: as §1
[16] = Drug uptake in mitochondria of human PC3/TJ191 cells co-expressing RFP at 10 uM by confocal microscopic analysis; type: ADME
[17] = Drug uptake in late endosome of human PC3/TJ191 cells co-expressing RFP at 10 uM by confocal microscopic analysis; type: ADME
[18] = Drug uptake in golgi apparatus of human PC3/TJ191 cells co-expressing RFP at 10 uM by confocal microscopic analysis; type: ADME
[19] = Drug uptake in early endosome of human PC3/TJ191 cells co-expressing RFP at 10 uM by confocal microscopic analysis; type: ADME
[20] = Drug uptake in nucleus of human HeLa cells at 10 uM measured immediately by confocal fluorescence microscopic method; type: ADME, cell-based
[21] = Drug uptake in nucleus of human HeLa cells at 10 uM measured after incubation by confocal fluorescence microscopic method; type: ADME, cell-based
[22] = Drug uptake in cytoplasm of human HeLa cells at 10 uM measured immediately by confocal fluorescence microscopic method; type: ADME, cell-based
[23] = Drug uptake in cytoplasm of human CEM cells at 10 uM measured immediately by confocal fluorescence microscopic method; type: ADME
[24] = Drug uptake in nucleus of human PC3 cells at 10 uM measured after incubation by confocal fluorescence microscopic method; type: ADME, cell-based
[25] = Drug uptake in nucleus of human CEM cells at 10 uM measured after incubation by confocal fluorescence microscopic method; type: ADME, cell-based
[26] = Drug uptake in nucleus of human CEM cells at 10 uM measured immediately by confocal fluorescence microscopic method; type: ADME, cell-based
[27] = Selectivity ratio of IC50 for human Raji cells to IC50 for human CEM cells; type: functional
Huh-7 = assay: Cytotoxicity against human HuH7 cells after 72 to 96 hrs by coulter counter method; type: functional, cell-based
MOLT-4 = assay: Cytotoxicity against human MOLT4 cells after 72 to 96 hrs by coulter counter method; type: functional, cell-based
CAKI-1 = assay: Cytotoxicity against human Caki1 cells after 72 to 96 hrs by coulter counter method; type: functional, cell-based
PC-3 = assay: Cytotoxicity against human PC3 cells after 72 to 96 hrs by coulter counter method
HeLa [28] = assay: Selectivity ratio of IC50 for human HeLa cells to IC50 for human PC3 cells; type: functional
Raji = assay: Cytotoxicity against human Raji cells after 72 to 96 hrs by coulter counter method; type: functional, cell-based
HeLa [29] = assay: Cytotoxicity against human HeLa cells after 72 to 96 hrs by coulter counter method; type: functional, cell-based
CCRF-CEM = assay: Cytotoxicity against human CEM cells after 72 to 96 hrs by coulter counter method

COC(=O)c1cc(CCCCCCCNc2ccc([N+](=O)[O-])c3nonc23)sc1N
Drug uptake [1]: Active
Drug uptake [2]: Active
Drug uptake [3]: Not Active
Drug uptake [4]: Active
Drug uptake [5]: Active
Drug uptake [6]: Active
Drug uptake [7]: Active
Drug uptake [8]: Not Active
Drug uptake [9]: Active
Drug uptake [10]: Not Active
Drug uptake [11]: Active
Drug uptake [12]: Not Active
Drug uptake [13]: Active
Drug uptake [14]: Not Active
Drug uptake [15]: Not Active
Drug uptake [16]: Not Active
Drug uptake [17]: Not Active
Drug uptake [18]: Not Active
Drug uptake [19]: Not Active

COC(=O)c1cc(CCCCCCCNS(=O)(=O)c2cccc3c(N(C)C)cccc23)sc1N
Drug uptake [1]: Active
Drug uptake [20]: Not Active
Drug uptake [21]: Not Active
Drug uptake [22]: Active
Drug uptake [23]: Active
Drug uptake [24]: Not Active
Drug uptake [25]: Not Active
Drug uptake [14]: Not Active
Drug uptake [26]: Not Active

CCc1cc(C(=O)OC)c(N)s1
Ratio IC50 [27]: >1.4
IC50 (Huh-7): 84 µM
IC50 (MOLT-4): 29 µM
IC50 (CAKI-1): 92 µM
IC50 (PC-3): 27 µM
Ratio IC50 (HeLa [28]): 6.7
IC50 (Raji): > 250 µM

CCCc1cc(C(=O)OC)c(N)s1
Ratio IC50 [27]: 16
IC50 (Huh-7): 2.5 µM
IC50 (MOLT-4): 2.1 µM
IC50 (HeLa [29]): 61 µM
IC50 (CAKI-1): 5.4 µM
IC50 (PC-3): 3.4 µM
Ratio IC50 (HeLa [28]): 18
IC50 (CCRF-CEM): 6.9 µM
IC50 (Raji): 104 µM

Reference: ChEMBL document CHEMBL4024716, “Pronounced anti-proliferative activity and tumor cell selectivity of 5-alkyl-2-amino-3-methylcarboxylate thiophenes” (Eur J Med Chem, 2017)
